For data set [1], the target named is T1, Tryptophan 2,3-dioxygenase (Homo sapiens, UniProt P48775). Put plainly: Inhibition of human purified TDO assessed as formation of kynurenine from N-formylkynurenine preincubated for 10 mins measured after 5 to 20 mins by discontinuous colorimetric method.
Data set [2] can be described thus: Solubility of the compound in 0.1 M of boric acid at pH 9 by HTS-PCF filter plate analysis. Type of data set: physicochemical. The note with it: buffer. In a few lines: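 Solubility measured by filter-plate filtration at 2.5% final DMSO. Buffers: pH 1.0 (0.1 M HCl, 20 mM NaCl), pH 7.4 (50 mM phosphate, 30 mM NaCl), pH 9.0 (0.1 M boric acid, 20 mM NaCl). Filtrate quantified by C18 LC/MS with UV detection at 254 nm, using a 5–95% acetonitrile gradient in 0.1% acetic acid.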

In data set [3] the target is T1, Tryptophan 2,3-dioxygenase. Put plainly: Inhibition of human purified TDO assessed as initial rate of L-Trp oxidation at 100 uM of substrate concentration.
The target in data set [4] is T1, Tryptophan 2,3-dioxygenase. Put plainly: Competitive inhibition of human purified TDO by Henri-Michaelis-Menten equation analysis. The method in brief:
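Recombinant human TDO expressed in E. coli, purified. Kynurenine formation read at 480 nm with Ehrlich's reagent after TCA stop and 65 °C hydrolysis. L-Trp and inhibitor concentrations both varied. Initial rates fitted to Henri–Michaelis–Menten equation for competitive Ki; Km obtained from the same data.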

Each structure is given as a SMILES string. pIC50, pKi: −log10 of the molar value. In brackets after ≈: the same amount, converted by molar mass.

T1 sequence (P48775 whole entry): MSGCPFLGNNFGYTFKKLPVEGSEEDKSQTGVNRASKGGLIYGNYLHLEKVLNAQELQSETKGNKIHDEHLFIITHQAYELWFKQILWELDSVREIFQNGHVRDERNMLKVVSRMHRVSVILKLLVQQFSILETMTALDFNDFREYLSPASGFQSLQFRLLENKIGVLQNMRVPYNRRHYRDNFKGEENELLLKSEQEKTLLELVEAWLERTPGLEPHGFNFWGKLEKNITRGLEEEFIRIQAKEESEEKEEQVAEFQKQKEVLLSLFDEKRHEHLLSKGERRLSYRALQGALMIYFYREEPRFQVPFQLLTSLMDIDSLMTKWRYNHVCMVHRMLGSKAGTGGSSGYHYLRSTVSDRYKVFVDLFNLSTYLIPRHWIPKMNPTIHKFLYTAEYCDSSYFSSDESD

By pIC50 is commonly meant the negative decadic logarithm of the IC50, by convention in mol/L. What is called solubility is how much of the substance goes into solution per volume. Take `Clc1ccc2c(/C=C/c3cccnc3)c[nH]c2c1`: the pIC50 in data set [1] was 5.30. Moreover, the solubility in data set [2] came to 32.1 mg/mL (≈ 126 mM).

As to `Clc1ccc2[nH]cc(/C=C/c3cccnc3)c2c1`, the pIC50 in data set [1] is 5.00. Moreover, the solubility in data set [2] was determined as 76 mg/mL (≈ 298 mM).

A word on the pKi: it is the negative decadic logarithm of the Ki, by convention in mol/L. Consider `Clc1cccc2c(/C=C/c3cccnc3)c[nH]c12`, for which the figures for the pIC50 in data set [3] and in data set [1] were 4.49 and < 4.30, respectively. The compound also displayed a solubility in data set [2] of 6 mg/mL (≈ 23.6 mM). The same compound had a negative-log Ki (pKi) in data set [4] of 4.68.

These data come from ChEMBL document CHEMBL2040834, “Synthesis, crystal structures and electronic properties of isomers of chloro-pyridinylvinyl-1H-indoles” (Eur J Med Chem, 2012).
